Measured values taken from ChEMBL document CHEMBL4145497, “Discovery of 2-aminothiazolyl berberine derivatives as effectively antibacterial agents toward clinically drug-resistant Gram-negative Acinetobacter baumanii” (Eur J Med Chem, 2018).
Converted amounts (≈) assume the structure as drawn.

How the values were obtained:
Cyberlindnera jadinii = assay: Antifungal activity against Candida utilis ATCC 9950 by CLSI two fold serial dilution method; format: functional; conditions: Williopsis jadinii
Klebsiella pneumoniae = assay: Antibacterial activity against drug-resistant Klebsiella pneumoniae after 18 to 24 hrs by CLSI two fold serial dilution method; format: functional
Micrococcus luteus [1] = assay: Antibacterial activity against Micrococcus luteus ATCC 4698 after 18 to 24 hrs by CLSI two fold serial dilution method; format: functional
Candida albicans [2] = assay: Antifungal activity against drug-resistant Candida albicans by CLSI two fold serial dilution method; format: functional
Escherichia coli [3] = assay: Potency index, ratio of norfloxacin MIC to compound MIC for antibacterial activity against Escherichia coli DH52; format: functional
Enterococcus faecalis = assay: Antibacterial activity against drug-resistant Enterococcus faecalis after 18 to 24 hrs by CLSI two fold serial dilution method; format: functional
Staphylococcus aureus [4] = assay: Antibacterial activity against Staphylococcus aureus ATCC 25923 after 18 to 24 hrs by CLSI two fold serial dilution method; format: functional
Aspergillus flavus = assay: Antifungal activity against Aspergillus flavus ATCC 204304 by CLSI two fold serial dilution method; format: functional
Saccharomyces cerevisiae = assay: Antifungal activity against Saccharomyces cerevisiae ATCC 9763 by CLSI two fold serial dilution method; format: functional
Aspergillus fumigatus = assay: Antifungal activity against drug-resistant Aspergillus fumigatus by CLSI two fold serial dilution method; format: functional
Candida tropicalis = assay: Antifungal activity against drug-resistant Candida tropicalis by CLSI two fold serial dilution method; format: functional
Pseudomonas aeruginosa [5] = assay: Antibacterial activity against Pseudomonas aeruginosa ATCC 27853 after 18 to 24 hrs by CLSI two fold serial dilution method; format: functional
Acinetobacter baumannii = assay: Antibacterial activity against drug-resistant Acinetobacter baumannii after 18 to 24 hrs by CLSI two fold serial dilution method; format: functional
Escherichia coli [6] = assay: Antibacterial activity against Escherichia coli DH52 after 18 to 24 hrs by CLSI two fold serial dilution method; format: functional
Candida albicans [7] = assay: Antifungal activity against Candida albicans ATCC 76615 by CLSI two fold serial dilution method; format: functional
Bacillus subtilis = assay: Antibacterial activity against Bacillus subtilis ATCC 21216 after 18 to 24 hrs by CLSI two fold serial dilution method; format: functional
Escherichia coli [8] = assay: Antibacterial activity against drug-resistant Escherichia coli after 18 to 24 hrs by CLSI two fold serial dilution method; format: functional
Pichia norvegensis = assay: Antifungal activity against Candida mycoderma ATCC 96918 by CLSI two fold serial dilution method; format: functional
Staphylococcus aureus [9] = assay: Antibacterial activity against methicillin-resistant Staphylococcus aureus N315 after 18 to 24 hrs by CLSI two fold serial dilution method; format: functional
Candida parapsilosis = assay: Antifungal activity against Candida parapsilosis ATCC 22019 by CLSI two fold serial dilution method; format: functional; conditions: Lodderomyces parapsilosis
Pseudomonas aeruginosa [10] = assay: Antibacterial activity against drug-resistant Pseudomonas aeruginosa after 18 to 24 hrs by CLSI two fold serial dilution method; format: functional
Micrococcus luteus [11] = assay: Potency index, ratio of berberine MIC to compound MIC for antibacterial activity against Micrococcus luteus ATCC 4698; format: functional
[12] = Aqueous solubility of the compound in phosphate buffer at pH 7.4 after 3 hrs by UV detection assay; format: physicochemical
Procedure, shortened: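 Water solubility measured at physiological pH, with berberine as the control.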

[13] = Oral bioavailability in ICR mouse at 10.4 to 83.2 mg/kg after 60 mins by HPLC method; format: ADME, organism-based; conditions: in vivo

Row | MIC (Cyberlindnera jadinii) [µM] | MIC (Aspergillus flavus) [µM] | MIC (Saccharomyces cerevisiae) [µM] | MIC (Candida albicans [7]) [µM] | MIC (Pichia norvegensis) [µM] | MIC (Candida parapsilosis) [µM] | solubility at 3 h [12] [µg/mL] | Compound | MIC (Klebsiella pneumoniae) [µM] | MIC (Micrococcus luteus [1]) [µM] | MIC (Enterococcus faecalis) [µM] | MIC (Staphylococcus aureus [4]) [µM] | MIC (Pseudomonas aeruginosa [5]) [µM] | MIC (Acinetobacter baumannii) [µM] | MIC (Escherichia coli [6]) [µM] | MIC (Bacillus subtilis) [µM] | MIC (Escherichia coli [8]) [µM] | MIC (Staphylococcus aureus [9]) [µM] | MIC (Pseudomonas aeruginosa [10]) [µM] | also measured
1 | 230 (≈ 128 µg/mL) | 460 (≈ 257 µg/mL) | 460 (≈ 257 µg/mL) | 230 (≈ 128 µg/mL) | 120 (≈ 67 µg/mL) | 30 (≈ 16.8 µg/mL) | 374 to 3190 (≈ 0.669 to 5.71 mM) | COc1cc(/C=N/Nc2nccs2)c2c(c1OCc1ccc(F)cc1)CN1CCc3cc4c(cc3C1C2)OCO4 (centres undefined) | – | 60 (≈ 33.5 µg/mL) | – | 110 (≈ 61.4 µg/mL) | 230 (≈ 128 µg/mL) | – | 460 (≈ 257 µg/mL) | 230 (≈ 128 µg/mL) | – | – | – | Ratio (Micrococcus luteus [11]): 12
2 | 520 (≈ 257 µg/mL) | 1040 (≈ 514 µg/mL) | 520 (≈ 257 µg/mL) | 260 (≈ 129 µg/mL) | 520 (≈ 257 µg/mL) | 30 (≈ 14.8 µg/mL) | 7020 to 10200 (≈ 14.2 to 20.6 mM) | COc1cc(/C=N/Nc2nccs2)c2c(c1OCCO)CN1CCc3cc4c(cc3C1C2)OCO4 (centres undefined) | – | 260 (≈ 129 µg/mL) | – | 130 (≈ 64.3 µg/mL) | 130 (≈ 64.3 µg/mL) | – | 130 (≈ 64.3 µg/mL) | 260 (≈ 129 µg/mL) | – | – | – | –

Row | Compound | MIC (Cyberlindnera jadinii) [µM] | MIC (Aspergillus flavus) [µM] | MIC (Saccharomyces cerevisiae) [µM] | MIC (Candida albicans [7]) [µM] | MIC (Pichia norvegensis) [µM] | MIC (Candida parapsilosis) [µM] | solubility at 3 h [12] [µg/mL] | MIC (Klebsiella pneumoniae) [µM] | MIC (Micrococcus luteus [1]) [µM] | MIC (Enterococcus faecalis) [µM] | MIC (Staphylococcus aureus [4]) [µM] | MIC (Pseudomonas aeruginosa [5]) [µM] | MIC (Acinetobacter baumannii) [µM] | MIC (Escherichia coli [6]) [µM] | MIC (Bacillus subtilis) [µM] | MIC (Escherichia coli [8]) [µM] | MIC (Staphylococcus aureus [9]) [µM] | MIC (Pseudomonas aeruginosa [10]) [µM] | also measured
3 | CCCCCCOc1c(OC)cc(/C=N/NC(N)=S)c2c1CN1CCc3cc4c(cc3C1C2)OCO4 (centres undefined) | 250 (≈ 128 µg/mL) | 250 (≈ 128 µg/mL) | 500 (≈ 255 µg/mL) | 60 (≈ 30.6 µg/mL) | 250 (≈ 128 µg/mL) | 60 (≈ 30.6 µg/mL) | – | 130 (≈ 66.4 µg/mL) | 250 (≈ 128 µg/mL) | 30 (≈ 15.3 µg/mL) | 130 (≈ 66.4 µg/mL) | 60 (≈ 30.6 µg/mL) | 60 (≈ 30.6 µg/mL) | 30 (≈ 15.3 µg/mL) | 130 (≈ 66.4 µg/mL) | 30 (≈ 15.3 µg/mL) | 130 (≈ 66.4 µg/mL) | 60 (≈ 30.6 µg/mL) | MIC (Candida albicans [2]): 60 µM (≈ 30.6 µg/mL); Ratio (Escherichia coli [3]): 53; MIC (Aspergillus fumigatus): 130 µM (≈ 66.4 µg/mL); MIC (Candida tropicalis): 60 µM (≈ 30.6 µg/mL)
4 | COc1ccc2cc3[n+](cc2c1OC)CCc1cc2c(cc1-3)OCO2 [BERBERINE] | – | – | – | – | – | – | 86 | 1380 | 690 to 1380 | 1380 | 340 | 690 | 1380 | 690 to 1380 | 690 to 1380 | 1380 | 1380 | 1380 | bioavailability [13]: < 1%
